{"source": "PubChem BioAssay AID2378", "about": "(NMMLSC, 2010)", "molecular_target": "Cell division control protein 42 homolog (Homo sapiens) (UniProt P60953)", "sequence (P60953 whole entry, looked up)": "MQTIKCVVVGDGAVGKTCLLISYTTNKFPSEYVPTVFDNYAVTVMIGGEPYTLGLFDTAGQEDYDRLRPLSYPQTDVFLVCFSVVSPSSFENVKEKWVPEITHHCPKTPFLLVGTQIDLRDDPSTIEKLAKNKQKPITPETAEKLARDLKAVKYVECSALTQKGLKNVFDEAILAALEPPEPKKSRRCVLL", "test": "Cdc42 GTP Bmax and Kd shifts – biochemical, EDTA buffer, varying GTP, mechanism study for Ras-family GTPase inhibitor project, late-stage follow-up (AID 2378)", "details": "GST-Cdc42 beads, BODIPY-GTP binding, flow cytometry", "how_it_was_run": "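Assay system: GST-Cdc42 on glutathione beads | Quantity: 4 µM GST-Cdc42 for bead loading | Doses: 10 µM compound, single dose | Times: 4 °C overnight capture, 2 min pre-incubation | Detection: Flow cytometry measurement of bead-associated BODIPY-GTP fluorescence | Read-out basis: GTP Bmax and Kd from one-site hyperbolic fit of specific binding | Benchmarks: DMSO vehicle reference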", "note": "pKd: −log10 of the molar value.", "data": [{"smiles": "COc1ccc(C2CC(c3ccccc3)=NN2c2ccc(S(N)(=O)=O)cc2)cc1", "note": "(configuration not stated)", "values": [{"measurement": "Bmax with compound", "setting": "at 10 µM, stronger effect = lower value", "value": 19800}, {"measurement": "pKd", "setting": "measured here: GTP Kd with compound", "value": 7.33}]}]}
